Values after ≈ are worked out from the molar mass of the structure shown. Active and inactive are the calls of the source. The rule behind the calls is not given here.
Assays:
Escherichia coli [1] = experiment: Antibacterial activity against Escherichia coli ATCC 25922 by agar diffusion assay; type: functional
Escherichia coli [2] = experiment: Antibacterial activity against Escherichia coli ATCC 25922 incubated for 18 hrs by dilution antimicrobial susceptibility test; type: functional; settings: ATCC 25922, 18 h
Outline: (§1)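 Broth dilution susceptibility method for aerobic bacteria in 96-well plates. Compounds dissolved in DMSO and serially diluted to 10 concentrations (0.5–256 μg/mL). Geneticin served as positive control for E. coli and vancomycin for MSSA. Tested in duplicate, with eight untreated media controls per plate. Incubated 18 h at 33 °C. MIC taken as lowest concentration preventing visible growth.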

Staphylococcus aureus [3] = experiment: Antibacterial activity against methicillin-sensitive Staphylococcus aureus ATCC 25913 by agar diffusion assay; type: functional
Staphylococcus aureus [4] = experiment: Antibacterial activity against methicillin-resistant Staphylococcus aureus ATCC 33591 by agar diffusion assay; type: functional, organism-based
Staphylococcus aureus [5] = experiment: Antibacterial activity against methicillin-sensitive Staphylococcus aureus ATCC 25913 incubated for 18 hrs by dilution antimicrobial susceptibility test; type: functional; settings: ATCC 25913, 18 h; outline: as §1

| SMILES | MIC (Staphylococcus aureus [5]) [µg/mL] | diameter of the inhibition zone (DIZ) (Escherichia coli [1]) | MIC (Escherichia coli [2]) [µg/mL] | diameter of the inhibition zone (DIZ) (Staphylococcus aureus [3]) [mm] | Activity (Staphylococcus aureus [4]) |
| --- | --- | --- | --- | --- | --- |
| CCCCCCCCCCOC(=O)c1ccc(O)c(NC(C)=O)c1 | > 200 | 6 mm | > 200 | 10 | inactive |
| CN[C@@H]1[C@@H](O)[C@@H](O[C@@H]2[C@@H](O)[C@H](O[C@H]3O[C@H]([C@H](C)O)[C@@H](O)[C@H](O)[C@H]3N)[C@@H](N)C[C@H]2N)OC[C@]1(C)O |  |  | 0.25 (≈ 0.503 µM) |  |  |
| CCCCCCCCCCCOC(=O)c1ccc(O)c(NC(C)=O)c1 | > 200 | 5 mm | > 200 | 5 | inactive |

Continued, in another order:

| MIC (Staphylococcus aureus [5]) [µg/mL] | SMILES | diameter of the inhibition zone (DIZ) (Escherichia coli [1]) | MIC (Escherichia coli [2]) [µg/mL] | diameter of the inhibition zone (DIZ) (Staphylococcus aureus [3]) [mm] | Activity (Staphylococcus aureus [4]) |
| --- | --- | --- | --- | --- | --- |
| > 200 | CCCCCCCCCCCCCCOC(=O)c1ccc(O)c(NC(C)=O)c1 |  | > 200 |  |  |
| > 200 | CCCCCCCCOC(=O)c1ccc(O)c(NC(C)=O)c1 | inactive | > 200 | 5 |  |
| > 200 | COC(=O)c1ccc(O)c(NC(C)=O)c1 | inactive | > 200 | 7 |  |

— ChEMBL document CHEMBL4339237, “Bulbiferates A and B: Antibacterial Acetamidohydroxybenzoates from a Marine Proteobacterium, Microbulbifer sp” (2019)
